Measurements of several laboratories.
Each line is one published result; the experiments were not run side by side.
Target: Tyrosine-protein kinase Fgr (FGR, Homo sapiens, UniProt P09769)

| SMILES | test | conditions | endpoint | result |
| --- | --- | --- | --- | --- |
| Cc1ccc(C(=O)NCc2ccsc2)cc1C#Cc1cn(C(C)C)c2ncnc(N)c12 | enzyme activity, inhibitor | 1 µM | activity vs control | 2% |
| O=C(Nc1cnn(-c2csc(C(=O)NC3COC3)c2)c1)Nc1c(F)cccc1Cl | enzyme activity, inhibitor | 5 µM | remaining activity | 95.5% |
| CC(C)CC(=O)N1CCc2nc(-c3ccc(Br)cc3)nc(N(C)Cc3ccccc3)c2C1 | cell-free assay, competition with immobilised ligand | 0.1 µM | remaining binding | 99% |
| CC(C)(C)c1nc2c(s1)c1nc(N)ncc1c1ccc(NS(=O)(=O)c3c(F)cccc3F)c(F)c12 | enzyme activity, inhibitor, radiometric | 1 µM | remaining activity | 91% |
| Cn1c2c(Cl)c(Cl)ccc2c2cc(N)[nH]c(=O)c21 | thermal stability, DSF | 10 µM | ΔTm | 0 °C |
| Nc1ncnc2occ(-c3ccc(NC(=O)Nc4cc(C(F)(F)F)ccc4F)cc3)c12 | cell-free assay, inhibitor | 20 µM | remaining signal | 5.2% |
| COc1cc2ncnc(Nc3ccc(Oc4ccccc4)cc3C)c2cc1OC | enzyme activity, inhibitor | 1 µM | inhibition | 98% |
| CCN(CC)c1ccc(C2=NNC(=O)CC2C)cc1[N+](=O)[O-] (stereo not shown) | enzyme activity, inhibitor | 10 µM | remaining activity | 85% |
| CCN1CCC2(CC1)NC(=O)c1c(c3ccc(Cl)c(Cl)c3n1C)C2C#N (racemic) | thermal stability, DSF | 10 µM | ΔTm | -0.1 °C |
| N#CCCc1ccc2c(c1)-c1[nH]c3ccc([N+](=O)[O-])cc3c1CC(=O)N2 | cell-free assay | 0.5 µM | remaining signal | 31% |
| CC(C)(O)[C@H]1CC[C@H](Nc2ccc3ncc(-c4cccc(C(F)(F)F)c4)n3n2)CC1 | enzyme activity, inhibitor | 1 µM | remaining activity | 36.8% |
| CNC(=O)c1cc(Oc2ccc(NC(=O)Nc3ccc(Cl)c(C(F)(F)F)c3)cc2)ccn1 | enzyme activity, inhibitor | 0.3 µM | inhibition | 10% |
| CC/C(=N\NC(=O)NCc1cccc(O)c1)c1ccc(O)c(C)c1O | enzyme activity, inhibitor | 0.1 µM | inhibition | 1.1% |
| Cc1ccc(Nc2nccc(N(C)c3ccc4c(C)n(C)nc4c3)n2)cc1S(N)(=O)=O | cell-free assay | 0.5 µM | remaining signal | 35.8% |
| O=C(O)c1cc(-c2ccc(C3CCNCC3)cc2)c2ccc(-c3ccc(C(F)(F)F)cc3)cc2c1 | cell-free assay, competition with immobilised ligand | 1 µM | remaining binding | 100% |
| Cn1c2c(c3ccc(Cl)c(Cl)c31)C(C#N)C1(CCCC1)NC2=O (stereo not shown) | thermal stability, DSF | 10 µM | ΔTm | -0.2 °C |
| COc1cc(-c2cn(C3CCc4c(F)cccc4N(CC(F)(F)F)C3=O)nn2)ccc1-n1cnc(C)c1 (stereo not shown) | cell-free assay, competition with immobilised ligand | 1 µM | remaining binding | 100% |
| CCN(CC)CCNC(=O)c1c(C)[nH]c(/C=C2\C(=O)Nc3ccc(F)cc32)c1C | enzyme activity, inhibitor | 10 µM | inhibition | 97% |
| NS(=O)(=O)c1cc(NC(=O)Cc2ccccc2)ccc1Oc1cccc(Cl)c1 | cell-free assay, competition with immobilised ligand | 1 µM | remaining binding | 100% |
| Cc1ccc(NC(=O)c2ccc(CN3CCN(C)CC3)cc2)cc1Nc1nc(-c2cccnc2)cs1 | cell-free assay | 0.5 µM | remaining signal | 43.6% |
| O=C(N1CCS(=O)(=O)CC1)N1C[C@H](c2ccc(OC(F)(F)F)cc2)C[C@H](c2nc(C3CC3)no2)C1 | cell-free assay, competition with immobilised ligand | 1 µM | remaining binding | 100% |
| Cc1cc(NC(=O)c2cccc3cc(-c4cccc5[nH]nc(N)c45)ccc23)ccc1F | enzyme activity, inhibitor | 0.1 µM | activity vs control | 110% |
| FC(F)(F)c1ccc2c(c1)nc(-c1cccnc1)n2C1CC1 | cell-free assay, competition with immobilised ligand | 1 µM | remaining binding | 100% |
| CC1(C)NC(=O)c2[nH]c3c(Cl)c(Cl)ccc3c2C1C#N (stereo not shown) | thermal stability, DSF | 10 µM | ΔTm | 0.2 °C |
| CNC(=O)c1ccc(Nc2ncc(C(F)(F)F)c(NCc3nccnc3N(C)S(C)(=O)=O)n2)cc1 | cell-free assay, competition with immobilised ligand | 0.1 µM | remaining binding | 81% |
| CN(c1nccc(-c2cnn3ncccc23)n1)C1CC1 | cell-free assay | 1 µM | remaining signal | 100% |
| C[C@H](NC(=O)c1cnc2n1[C@](C)(Cc1ccc(C#N)cc1)C(=O)N2c1cc(Cl)c(F)c(Cl)c1)C(=O)NC1(c2ccccn2)CC1 | cell-free assay, competition with immobilised ligand | 1 µM | remaining binding | 100% |
| Cn1c2c(c3ccc(Cl)c(Cl)c31)C(C#N)C1(CCOCC1)NC2=O (stereo not shown) | thermal stability, DSF | 10 µM | ΔTm | 0 °C |
